# A selection: hits, their analogues and other compounds. The true share with any hit is near 0.9%.
# RGS8-Gao reg – RGS8-Galphao binding modulators, primary screen, biochemical, multiplexed bead flow cytometry. actives lie on both sides. response (percent of control binding), % at 10 µM. actives 0.34% (n = 220,000). AID 1423, 2008; in the data active = response below about 60% or above about 140%; inactive = in between;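 note: Galphao activated as the GDP aluminium fluoride complex binding bead-coupled RGS8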
# Target sequence (P09471 whole entry, looked up): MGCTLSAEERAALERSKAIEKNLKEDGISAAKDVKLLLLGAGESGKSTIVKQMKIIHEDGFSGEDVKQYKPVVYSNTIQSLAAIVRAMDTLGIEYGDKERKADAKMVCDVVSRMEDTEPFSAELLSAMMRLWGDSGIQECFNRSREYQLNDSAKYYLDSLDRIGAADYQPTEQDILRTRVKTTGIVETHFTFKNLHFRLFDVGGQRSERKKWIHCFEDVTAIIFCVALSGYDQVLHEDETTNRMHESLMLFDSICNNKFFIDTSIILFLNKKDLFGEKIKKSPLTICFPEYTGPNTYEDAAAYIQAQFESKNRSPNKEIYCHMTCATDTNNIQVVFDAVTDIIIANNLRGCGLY
# RGS4-Gao reg – modulators of RGS4 binding to Galphao, primary screen, biochemical, multiplexed bead flow cytometry; Guanine nucleotide-binding protein G(o) subunit alpha (Homo sapiens), P09471; actives lie on both sides; binding response (% of control), % at 10 µM; actives 0.33% (n = 220,000); AID 1415, 2008; in the data active = binding response below about 49% or above about 150%; inactive = in between;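 note: fluorescent Galphao activated with aluminum fluoride binding bead-coupled RGS4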
# ABCB1 block – ABCB1 efflux pump inhibitors, primary screen, cell-based, multiplex, flow cytometry, ABCG2 counter-screen; ATP-dependent translocase ABCB1 (Homo sapiens), P08183; CCRF-Adr cells, JC-1 efflux; inhibition, % at 6.6 µM; actives 0.067% (n = 190,000); AID 1326, 2008; in the data active = inhibition above about 40%;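 note: higher value means more JC-1 retained so stronger ABCB1 efflux block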
# RGS7-Gao – RGS7-Galphao binding modulators, primary screen, biochemical, multiplexed bead flow cytometry; Guanine nucleotide-binding protein G(o) subunit alpha (Homo sapiens), P09471; actives lie on both sides; binding response (% of control), % at 10 µM; actives 0.35% (n = 220,000); AID 1439, 2008; in the data active = binding response below about 49% or above about 150%; inconclusive = no clear call, values can overlap the other calls; inactive = in between;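 note: fluorescent Galphao held in activated GDP-AlF4 state binding bead-coupled RGS7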
# ABCG2 inh – ABCG2 efflux pump inhibitors, primary screen, multiplex with ABCB1, IgMXP3 cells, flow cytometry. AID 1325, 2008. JC-1 efflux. inhibition, % at 6.6 µM. Broad substrate specificity ATP-binding cassette transporter ABCG2 (Homo sapiens), Q9UNQ0. actives 0.1% (n = 190,000);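 active = inhibition above 80%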
#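 Test system: ABCG2 IgMXP3 and barcoded ABCB1 CCRF-Adr cell mix; Schedule: cells with compound and JC-1, 10 min at 25 °C, rotating, no wash; Technique: flow cytometry of retained JC-1 fluorescence; Measure: % inhibition of efflux relative to nicardipine and DMSO; Controls: nicardipine high and DMSO low controls.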
# RGS16-Gao – modulators of RGS16 binding to Galphao, primary screen, biochemical, human proteins, multiplexed bead flow cytometry | binding response (% of control), % at 10 µM | bead-based flow cytometry RGS16-Galphao binding, fluorescence; actives lie on both sides | actives 0.38% (n = 220,000);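 note: Galphao activated by GDP with aluminum fluoride before binding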
# RGS4-Gao HTS – modulators of RGS–Galpha-o binding, primary screen, biochemical, multiplexed beads, flow cytometry, RGS4/7/8/16/19; actives 99% (n = 1,600); shares compounds with RGS16-Gao; multiplexed bead flow cytometry; RGS4–Galpha-o binding response, % at 10 µM;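 note: fluorescently labeled Galpha-o bound to GDP with aluminium fluoride binding biotinylated RGS beads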
# Target sequence (P09471 whole entry, looked up): as above
# Target sequence (P49798 whole entry, looked up): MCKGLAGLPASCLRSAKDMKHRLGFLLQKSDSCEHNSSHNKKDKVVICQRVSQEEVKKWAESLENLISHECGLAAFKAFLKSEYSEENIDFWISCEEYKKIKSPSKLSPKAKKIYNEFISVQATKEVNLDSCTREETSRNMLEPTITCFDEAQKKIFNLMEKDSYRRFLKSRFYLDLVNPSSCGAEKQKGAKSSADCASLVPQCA
# Avidin counter – disruption of biotin probe capture by avidin, counter-screen for RGS protein interaction modulators, biochemical, flow cytometry, bead-based; inhibition, % at 10 µM; streptavidin beads, fluorescein-biotin binding; 1,700 tested, under 10 active; shares compounds with RGS16-Gao; AID 1783, 2009;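 active = inhibition above 50%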;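 note: median green fluorescence of gated singlet beads compared with DMSO control wells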
# RGS8-Gao confirm – RGS8-Galphao binding modulators, confirmation, biochemical, multiplexed bead flow cytometry, single concentration; shares compounds with RGS16-Gao; bead-based flow cytometry RGS8-Galphao binding, fluorescence; actives lie on both sides; binding response (% of control), % at 10 µM; actives 3% (n = 1,700); AID 1836, 2009; in the data active = binding response below about 72% or above about 130%; inactive = in between;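 note: Galphao activated as GDP AlF4 complex before binding bead RGS8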
# RGS7-Gao confirm – RGS7-Galphao binding modulators, confirmation, biochemical, multiplexed bead flow cytometry, single concentration. shares compounds with RGS16-Gao. bead-based flow cytometry RGS7-Galphao binding; actives lie on both sides. response (percent of control binding), % at 10 µM. actives 7.8% (n = 1,700). AID 1837, 2009; in the data active = response below about 75% or above about 130%; inactive = in between;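 note: fluorescent Galphao activated with GDP and aluminum fluoride binding bead-coupled RGS7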
# RGS16-Gao conf – modulators of RGS16-Galphao protein binding, confirmation, biochemical, single concentration, multiplexed bead flow cytometry; bead-based flow cytometry; actives lie on both sides; actives 4% (n = 1,700); shares compounds with RGS16-Gao; response (% of control binding), % at 10 µM; in the data active = response below about 74% or above about 130%; inactive = in between;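 note: Galphao activated as the GDP aluminium fluoride complex binding bead-coupled RGS16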
# RGS4-Gao single – modulators of RGS4-Galphao protein binding, confirmation, biochemical, single concentration, multiplexed bead flow cytometry; shares compounds with RGS16-Gao; actives lie on both sides; binding response (% of control), % at 10 µM; actives 4% (n = 1,700); in the data active = binding response below about 74% or above about 130%; inactive = in between
# RGS19-Gao conf – regulators of RGS19-Galphao binding, confirmation, biochemical, single point, multiplexed bead flow cytometry. shares compounds with RGS16-Gao. bead-based flow cytometry RGS19-Galphao binding; actives lie on both sides. response (percent of control binding), % at 10 µM. actives 5% (n = 1,700); in the data active = response below about 50% or above about 160%; inactive = in between
# Numbers stand for hits; – = inactive; ? = inconclusive; · = no result given; [ ] = dose if it differs, or a comment. Unless noted, the rule behind the calls is not given here.
SMILES,RGS8-Gao reg,RGS4-Gao reg,ABCB1 block,RGS7-Gao,ABCG2 inh,RGS16-Gao,Avidin counter,RGS8-Gao confirm,RGS7-Gao confirm,RGS16-Gao conf,RGS4-Gao single,RGS19-Gao conf,others
COC(=O)[C@@H]1CC[C@H](C)[C@@H](c2ccc(C)cc2)N1C(=O)c1ccc(/C=N/OC[C@@H](O)[C@H]2O[C@@H]3OC(C)(C)O[C@@H]3[C@H]2O)cc1,–,–,–,–,–,–,·,·,·,·,·,·,
COc1ccc(C(=O)NC=C2C(=O)OC(C)(C)OC2=O)cc1,–,–,–,–,–,–,·,·,·,·,·,·,
COC(=O)C1=C(C)N=c2s/c(=C3\C(=O)Nc4ccccc43)c(=O)n2C1c1ccccc1 (configuration not stated),–,–,–,–,–,178.8[activator],–,–,–,–,–,–,RGS4-Gao HTS=118.4
COc1ccc(Cc2noc(CN(C)CCN3CCc4ccccc4C3)n2)cc1OC,–,–,–,–,–,–,·,·,·,·,·,·,
O=C(CN1C(=O)c2ccccc2C1=O)N1CCN(C2c3ccccc3-c3ccccc32)CC1,–,–,–,–,–,–,·,·,·,·,·,·,
O=C(NCc1ccccn1)C(C(=O)c1cccc([N+](=O)[O-])c1)n1cc(Cl)ccc1=O (configuration not stated),–,–,–,–,–,–,·,·,·,·,·,·,
COc1cc2c(cc1NC(=O)CSc1nnc(Cc3cccs3)n1C)oc1ccccc12,–,315[activator],–,248[activator],–,314[activator],–,–,–,–,–,–,
CCOc1cccc(C(=O)Nc2cccc(-c3nnc(-c4ccccc4)o3)c2)c1,–,–,–,–,–,–,·,·,·,·,·,·,
CCOC(=O)/C(C#N)=C/Nc1cc(C(=O)OCC)cc2c(OC)c(OC)ccc12,16.9,-4.8,·,?,·,-5.8,–,–,–,–,–,–,
CC1=C(C(=O)OC(C)C)C(c2cccs2)C(C(=O)OC(C)C)=C(C)N1,–,–,–,–,–,–,·,·,·,·,·,·,
COC(=O)c1ccccc1COn1c(=O)c[n+]([O-])c2ccccc21,–,231.2[activator],–,158.1[activator],–,–,–,–,–,–,–,–,
CCN(CC)S(=O)(=O)c1cc(C(=O)Oc2cccc(-c3cnc4ccccc4n3)c2)ccc1Br,11.4,-29.9,–,-8.5,–,-28.6,–,–,–,–,–,–,
O=C(Nc1nc(-c2cccnc2)cs1)c1cccc([N+](=O)[O-])c1,–,–,–,–,–,–,·,·,·,·,·,·,
COc1ccc(-c2cnnn2-c2ccc(NC(=O)c3ccc(S(=O)(=O)N4CCCCC4)cc3)cc2)cc1,25,22,–,21,–,–,–,–,–,–,–,–,
Cc1cccnc1NC(=O)C1CCCN(S(=O)(=O)c2ccc3c(c2)oc(=O)n3C)C1 (configuration not stated),142.0[activator],–,–,–,–,–,–,–,–,–,–,–,RGS4-Gao HTS=115.8
CCOC(=O)C1CCCN(CC(=O)c2c[nH]c3ccc(C)cc23)C1 (configuration not stated),–,–,·,?,·,–,·,·,·,·,·,·,
CSc1nc(N2CCN(C)CC2)c2c(c1C#N)CC(C)(C)OC2,–,–,·,?,·,–,·,·,·,·,·,·,
CCOC(=O)c1[nH]c2cc(OC)c(OC)cc2c1NC(=O)CCN1CCSCC1,21,17,·,?,·,9.8,–,–,–,–,–,–,
Cc1ccc(N2C(N)=C(C#N)C(c3cccs3)C3=C2CC(C)(C)CC3=O)cc1 (configuration not stated),–,197.0[activator],–,–,–,197.2[activator],–,–,–,–,–,–,
CC(=O)N1CC(=O)N=C1SCC(=O)Nc1nc(C)c(-c2ccccc2)s1,–,–,–,?,–,–,·,·,·,·,·,·,
CC(=O)NC(=S)Nc1ccc(NC(=O)COc2ccc(Cl)cc2Cl)cc1,–,150.3[activator],–,184.4[activator],–,–,–,–,–,–,–,–,
Cc1cc(NC(=O)c2ccccc2-c2ccccc2)ccc1Br,–,–,–,–,–,226[activator],–,–,–,–,–,–,RGS4-Gao HTS=108
CCCC(=O)NC(NC1CCS(=O)(=O)C1)C(Cl)(Cl)Cl (configuration not stated),34,22,–,11,–,15,–,–,–,–,–,–,
COc1ccc(/C=C/CN2CCC(CO)(Cc3ccccc3Cl)CC2)cc1,–,–,–,–,–,–,·,·,·,·,·,·,
CCN(CC)c1ccc(C=C2C(=O)OC3(CCCCC3)OC2=O)cc1,–,–,–,–,–,–,·,·,·,·,·,·,
COc1cc(/C=N/NC(=O)c2sc3nc(C)cc(C)c3c2N)ccc1O,–,–,·,?,·,–,·,·,·,·,·,·,
CCNC(=S)NNC(=O)c1cc(-c2ccc(OC)cc2)nc2ccccc12,–,–,–,–,–,–,·,·,·,·,·,·,
CCC(C)NC(=O)COC(=O)c1ccccc1OCC(=O)Nc1ccc(Br)cc1 (configuration not stated),–,–,–,–,–,–,·,·,·,·,·,·,
CC(=O)c1sc(-c2ccc(F)cc2)cc1NS(=O)(=O)c1ccccc1,1.8,-36.5,·,?,·,-20.1,–,–,–,–,–,–,

# Assay outcomes deposited in PubChem by NMMLSC.
